Test system: MS2 coat protein
Assay: apparent Kd, MS2 coat protein; higher = weaker binding; RNA-MaP array; FMN 200 µM where present
Summary of the method: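 Green signal was scaled to red-channel RNA signal and control-cluster median Fmax, and the apparent Kd was taken as the median of filtered per-cluster binding-curve fits. The binding series used SNAP-549-labelled MS2 coat protein from 0.7 or 1.5 nM, doubling to 3 µM, on designs transcribed by stalled E. coli RNA polymerase on Illumina sequencing-chip clusters. Each series ran without and then with constant ligand in 100 mM Tris-HCl pH 7.5, 80 mM KCl, 4 mM MgCl2, BSA, DTT, yeast tRNA and Tween-20.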

[1] = designed as: OFF switch for flavin mononucleotide, no ligand
[2] = ligand present: flavin mononucleotide, designed as: OFF switch for flavin mononucleotide
[3] = designed as: ON switch for flavin mononucleotide, no ligand
[4] = ligand present: flavin mononucleotide, designed as: ON switch for flavin mononucleotide

## UUAGGACAUGAGGAUCACCCAUGUGAGGAUAUGCUGCAGGGAGGUCCCAGCAAUAUUCGUAGAAGGCAUAAGGG
[1]
  apparent Kd: 221 nM
[2]
  apparent Kd: 177 nM

## UUAUAAAAGCAGAAGGGCCGAUUAAGGAUCCGCAUGGCGCUGGACAUGAGGAUCACCCAUGUAAGGCAGGAUAUGCAAAAUAAG
[1]
  apparent Kd: 458 nM
[2]
  apparent Kd: 24.8 nM

## UUAUAAAGUGUGAGGAUAUGCUGGUCGAUAGAUCAGCAGAAGGCACAUGAGGAUCACCCAUGUAAUAUAUUUUU
[1]
  apparent Kd: 48 nM
[2]
  apparent Kd: 239 nM

## UUAUACAUGAGGAUCUCCCAUGACAUGAGGAUCACCCAUGUGCAGGAUAUACGUGUUAUAAUAUAGUAGAAGGGCAGUCUAUGU
[1]
  apparent Kd: 27.2 nM
[2]
  apparent Kd: 66.5 nM

## UUAUACGCUGAGGAUAUUAUCACUGAGAGGUGAUGAGAAGGCGGUACAUGAGGAUCACCCAUGUCUAUGGGCAG
[1]
  apparent Kd: 282 nM
[2]
  apparent Kd: 240 nM

## UUAUACGUUGAGGAUAUGCGACUUAGUAUAGUUGUAGAAGGCGAUACAUGAGGAUCACCCAUGUUUAUGGGCAU
[1]
  apparent Kd: 220 nM
[2]
  apparent Kd: 300 nM

## UUAUAUAGGUAGGAUAUCGAUUUUAAUUAUUUUCGAGAAGGGUCAACAUGAGGAUCACCCAUGUCAGCAUGUAU
[1]
  apparent Kd: 58.7 nM
[2]
  apparent Kd: 49.1 nM

## UUAUGAGAGCAGGAUAUCUUAUUUUUUUUUUAUAGAGAAGGGCUCACAUGAGGAUCACCCAUGUGGUCCUAGAU
[1]
  apparent Kd: 32.5 nM
[2]
  apparent Kd: 52.5 nM

## UUAUGAGCGAUAGGAUAUACUGAGAUUGAAUGGGUAGAAGGAUCAAUUGUGUGGAAGACAUGAGGAUCACCCAUGUUACGGGCC
[3]
  apparent Kd: 104 nM
[4]
  apparent Kd: 337 nM

## UUAUGGAGGUAGGAUAUCAUGACGUCUUAGUUGUGAGAAGGGCUUACAUGAGGAUCACCCAUGUGGUGUUUUUG
[1]
  apparent Kd: 584 nM
[2]
  apparent Kd: 192 nM

## UUAUUUAGGUAGGAUAUCGAUAUUAUUCCCUAUCGAGAAGGGUCUACAUGAGGAUCACCCAUGUUAGCAUGUUU
[1]
  apparent Kd: 22.3 nM
[2]
  apparent Kd: 22.2 nM

## UUAUUUAUACAAGGAUAUCUAUUGUUAAUUCGACUUACAUGAGGAUCACCCAUGUUUUUAUGUUUAGAGAAGGUGUAAUUUCUG
[3]
  apparent Kd: 25.8 nM
[4]
  apparent Kd: 26.4 nM

## UUAUUUAUACAAGGAUAUCUAUUGUUAAUUCGACUUACAUGAGGAUCACCCAUGUUUUUAUGUUUAGAGAAGGUGUAUUUUCAG
[3]
  apparent Kd: 90.4 nM
[4]
  apparent Kd: 51.9 nM

## UUCACGUCAGGAUAUCCAUAUUUCCGAAAUAACGGUACUUUGGAGAAGGGACAUGAGGAUCACCCAUGUCCUCG
[2]
  apparent Kd: 40.1 nM

## UUCACGUUAGUAGGAUAUCCGACAUGAGGAUCACCCAUGUCAACAUGGCUCUAGGGAAGUUGUUAGGAGAAGGGCUUUUAAAUA
[3]
  apparent Kd: 11.9 nM
[4]
  apparent Kd: 10.3 nM

## UUCAGCUCGUGAGGAUAUACAUGUGCUGGAAACAGCACUAAAGAUUUCACAUGAGGAUCACCCAUGUAGAAGGCACGAGCUGAG
[1]
  apparent Kd: 16.2 nM
[2]
  apparent Kd: 39.4 nM

## UUCAGCUCGUGAGGAUAUACAUGUGCUGGAAACAGCACUAAUUAAUUCACAUGAGGAUCACCCAUGUAGAAGGCACGAGCUGAG
[1]
  apparent Kd: 15.7 nM
[2]
  apparent Kd: 18.1 nM

## UUCAGGGAUCAAGGAUAUCUAUACUCAUGCGGACAUGAGGAUCACCCAUGUUGAUUACCCAUGAGGGAGAAGGUGAACAUGAGG
[3]
  apparent Kd: 31.3 nM
[4]
  apparent Kd: 18.7 nM

## UUCAUCAAGGAAGGAUAUCUAUAUCCAACAUGAGGAUCACCCAUGUUGAGGAUCACCCAUGUAAAGGAGAAGGUUCAUAUAACU
[3]
  apparent Kd: 58.1 nM
[4]
  apparent Kd: 50.7 nM

## UUCAUGUGAGGAUAUAGUACUCCUUCUAUUAUUUUUGAGUAUUAGAAGGCACAUGAGGAUCACCCAUGUAGUAC
[1]
  apparent Kd: 28.1 nM
[2]
  apparent Kd: 46.9 nM

## UUCAUGUGAGGAUAUCAGUAGUAAAAAAAUAAAAUUACUACUGAGAAGGCACAUGAGGAUCACCCAUGUCCUUC
[1]
  apparent Kd: 62.5 nM
[2]
  apparent Kd: 40.8 nM

## UUCAUGUGAGGAUAUGCGGCGUCAGGUGGGCCUGUCGCUGAGCAGAAGGCACAUGAGGAUCACCCAUGUGCUCC
[1]
  apparent Kd: 31.7 nM
[2]
  apparent Kd: 62.5 nM

## UUCAUGUGAGGAUAUGUGAUCUGCUUUCUGUGUAGAUGAUCACAGAAGGCACAUGAGGAUCACCCAUGUAGAUC
[1]
  apparent Kd: 103 nM
[2]
  apparent Kd: 79.4 nM

## UUCAUGUGAGGAUAUGUGUACUGUUUUUUGUUUAGAUGUACACAGAAGGCACAUGAGGAUCACCCAUGUAGUAC
[1]
  apparent Kd: 49.5 nM
[2]
  apparent Kd: 20.4 nM

## UUCCUACAUGAGGAUCACCCAUGUCAGGAUAUCUCCUCGUCGCCAAUGGGCGACGAAUAGAGAAGGGACAGGAA
[1]
  apparent Kd: 15 nM
[2]
  apparent Kd: 16.7 nM

## UUCGAGCCAAGGCUCGCGAGUACACAGGAUAUGGAAAGUCACAUGAGGAUCACCCAUGUCCAAAACCAGAAGGGUGAGACUAAG
[4]
  apparent Kd: 70.4 nM

## UUCGUGCAGCUUUGCUGUACGCGUACAUGAGGAUCACCCAUGUAGGAUAUGGUACGCUUUGCGUGCUAGAAGGAUAUGGAAAGG
[1]
  apparent Kd: 14.7 nM
[2]
  apparent Kd: 16.6 nM

## UUCGUGCAGCUUUGCUGUACGCGUACAUGAGGAUCACCCAUGUAGGAUAUGGUAGGCUUUGUUUACUAGAAGGAUAGUGUGAUC
[1]
  apparent Kd: 140 nM
[2]
  apparent Kd: 45.8 nM

## UUCUAGCUCACAGGAUAUGGGUAUCGACGAUGCCCAGAAGGGUGAUUUGGCACAUGAGGAUCACCCAUGUGGGCGCUUGAAUAU
[3]
  apparent Kd: 45 nM
[4]
  apparent Kd: 98 nM

## UUCUUUACCUAGGAUAUCUUCGGUACGGUCCGGAGAGAAGGAGGUACAUGAGGAUCACCCAUGUCCCUCUGAAA
[1]
  apparent Kd: 12.6 nM
[2]
  apparent Kd: 13.6 nM

## UUGAGGAAUUAAGGAUAUUGAGUACAUAUGUUUAACAUGAGGAUCACCCAUGUGGGUUGCGGUAUCGAGAAGGUAAAUUACAAG
[3]
  apparent Kd: 129 nM
[4]
  apparent Kd: 133 nM

## UUGAGGUGCAAGAAGGGUCACAUGAGGAUCACCCAUGUCAUGUGAAGUCUCGAGAUUUUAUAUGGAUAGGAUAUUGCACCGAAC
[3]
  apparent Kd: 197 nM
[4]
  apparent Kd: 98.2 nM

## UUGAUAAAUUAGAAGGCGAGAUAAAAUACAAUAAACAUGAGGAUCACCCAUGUGUACCCAUGUUUUGAGGAUAUAGACAUUUAU
[3]
  apparent Kd: 922 nM
[4]
  apparent Kd: 399 nM

## UUGAUAUUGUAAGGAUAUACUCUGUGAUGAAGAGUAGAAGGUACUUACAUGAGGAUCACCCAUGUUUAACGAGAUACUAAUCGU
[3]
  apparent Kd: 48.9 nM
[4]
  apparent Kd: 20 nM

## UUGAUUAUACAAGGAUAUCAAUUGUAUACAAGUCAUACAUGAGGAUCACCCAUGUUUUAUUUUUUUGAGAAGGUGUAUUGUCAG
[3]
  apparent Kd: 38.9 nM
[4]
  apparent Kd: 24 nM

## UUGCACGUCGUAGGAUAUGUAGGAUAUUCCUACAUGAGGAUCACCCAUGUUGACAUGGAAGAAGGACAGAAGGACGAUGUCCAU
[3]
  apparent Kd: 686 nM
[4]
  apparent Kd: 10.9 nM

## UUGCAGUCAUCAGGAUAUAGUAUUACGGCCAUUUAUAUUUUCAUACAUGAGGAUCACCCAUGUCGCUAGAAGGGAUUAUCGAUU
[1]
  apparent Kd: 47.7 nM
[2]
  apparent Kd: 43 nM

## UUGCGACAUGAGGAUCACCCAUGUCAGGAUAUAUUGUAGAAACUGGUUGCGACCAGGCGUAGAAGGGACAUGGC
[1]
  apparent Kd: 28.6 nM
[2]
  apparent Kd: 37.7 nM

## UUGCGGUAGGAGAAGGACAGAGGCUUCAUUACAUACAUGAGGAUCACCCAUGUAGGAUAUCCUACCUAACGCGGACUCCUCCUG
[1]
  apparent Kd: 10.7 nM
[2]
  apparent Kd: 20.1 nM

## UUGCGGUAGGAGAAGGACAGAGGCUUCAUUACAUACAUGAGGAUCACCCAUGUAGGAUAUCCUACCUAACGCGGCCUCCUCCUG
[1]
  apparent Kd: 11.1 nM
[2]
  apparent Kd: 19.8 nM

## UUGCGGUCAGGAUAUGCAUGGCGGGACUUGCGUCGUGGCGUGGAGAAGGGACAUGAGGAUCACCCAUGUGGAGC
[1]
  apparent Kd: 54.5 nM
[2]
  apparent Kd: 59.9 nM

## UUGGACAUCGUAGGAUAUGUAGGAUAUUCCUACAUGAGGAUCACCCAUGUUGACAUGGAAGAAGGACAGAAGGACGAUGUCCAU
[3]
  apparent Kd: 207 nM
[4]
  apparent Kd: 4.12 nM

## UUGGACGUCGUAGGAUAUGUAGGAUACUCCUACAUGAGGAUCACCCAUGUUGACAUGGAAGAAGGACAGAAGGACGAUGUCCAU
[3]
  apparent Kd: 753 nM
[4]
  apparent Kd: 50.5 nM

## UUGGACGUCGUAGGAUAUGUAGGAUAUUCCUACAUGAGGAUCACCCAUGUUGACAUGGAAGAAGGACAAAAGGACGAUGUCCAU
[3]
  apparent Kd: 377 nM
[4]
  apparent Kd: 9.05 nM

## UUGGACGUCGUAGGAUAUGUAGGAUAUUCCUACAUGAGGAUCACCCAUGUUGACAUGGAAGAAGGACAGAAGAACGAUGUCCAU
[3]
  apparent Kd: 161 nM
[4]
  apparent Kd: 4.92 nM

## UUGGACGUCGUAGGAUAUGUAGGAUAUUCCUACAUGAGGAUCACCCAUGUUGACAUGGAAGAAGGACAGAAGGACGCUGUCCAU
[3]
  apparent Kd: 576 nM
[4]
  apparent Kd: 8.85 nM

## UUGGACGUCGUAGGAUAUGUAGUAUAUUCCUACAUGAGGAUCACCCAUGUUGACAUGGAAGAAGGACAGAAGGACGAUGUCCAU
[3]
  apparent Kd: 6.54 nM
[4]
  apparent Kd: 5.01 nM

## UUGGCCGUCGUAGGAUAUGUAGGAUAUUCCUACAUGAGGAUCACCCAUGUUGACAUGGAAGAAGGACAGAAGGACGAUGUCCAU
[3]
  apparent Kd: 365 nM
[4]
  apparent Kd: 4.87 nM

## UUGGGCGUCGUAGGAUAUGUAGGAUAUUCCUACAUGAGGAUCACCCAUGUUGACAUGGAAGAAGGACAGAAGGACGAUGUCCAU
[3]
  apparent Kd: 278 nM
[4]
  apparent Kd: 4.67 nM

## UUGGUAUUCGUAGGAUAUCUGUCGCCACCGUGUGGAGAAGGACGAACAUGAGGAUCACCCAUGUAUCAUGGUGUGGGCGUUGUC
[1]
  apparent Kd: 100 nM
[2]
  apparent Kd: 106 nM

## UUGGUGUACGUAGGAUAUGUAGGAUAUUCCUACAUGAGGAUCACCCAUGUUUACAUGGAAGAAGGACAGAAGGACGUGCACCAU
[3]
  apparent Kd: 1280 nM
[4]
  apparent Kd: 15.2 nM

## UUGUACAUUCGAGGAUAUCGGAGAGAGAUCAUUCGAGAAGGCGAUUCAUGAUGUAUUAUCCUGGACAUGAGGAUCACCCAUGUA
[3]
  apparent Kd: 111 nM
[4]
  apparent Kd: 65.9 nM

## UUGUAGGAGACAGGAUAUGUACGGAAGGUUCACGUACAUGAGGAUCACCCAUGUCCAGACUUCAGACAGAAGGGUCACCAGGUG
[3]
  apparent Kd: 113 nM
[4]
  apparent Kd: 17.2 nM

## UUGUGCUGAGAGAAGGUUCAAACUACAUAUUGCGCACAUGAGGAUCACCCAUGUUGGUGAAUAAGAAAGGAUAUUUUACUGUAU
[1]
  apparent Kd: 244 nM
[2]
  apparent Kd: 184 nM

## UUGUUAAAUGAAGGAUAUACUUAACAUGAGGAUCACCCAUGUGGUGUUGUGAGUGAGUGAGUUUAGUAGAAGGUCAAUUCUUUU
[1]
  apparent Kd: 229 nM
[2]
  apparent Kd: 232 nM
